# Measurements taken from ChEMBL document CHEMBL4038338 (J Med Chem, 2017).
# Activity calls are given as the source filed them. The rule behind the calls is not given here.
# Assays:
# [1] = target: T1, Carbonyl reductase [NADPH] 1 (Homo sapiens, UniProt P16152); assay: Drug level in human hepatocytes treated with [3H]-labeled N-(4-Amino-3,4-dioxo-1-phenylbutan-2-yl)-2-(3-(4-fluorophenyl)-1H-pyrazol-1-yl)nicotinamide assesseed as cytosolic carbonyl reductase-mediated compound formation; assay type: ADME, cell-based
# T1 sequence (P16152 whole entry): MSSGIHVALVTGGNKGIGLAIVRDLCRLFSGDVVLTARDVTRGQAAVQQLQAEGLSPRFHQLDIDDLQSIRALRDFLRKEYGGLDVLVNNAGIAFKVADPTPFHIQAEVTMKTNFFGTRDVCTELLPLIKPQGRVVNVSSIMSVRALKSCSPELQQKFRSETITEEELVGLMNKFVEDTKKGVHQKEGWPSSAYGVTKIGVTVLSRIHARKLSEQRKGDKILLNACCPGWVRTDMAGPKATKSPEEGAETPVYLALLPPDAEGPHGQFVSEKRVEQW
# [2] = Drug level in monkey blood treated with [3H]-labeled N-(4-Amino-3,4-dioxo-1-phenylbutan-2-yl)-2-(3-(4-fluorophenyl)-1H-pyrazol-1-yl)nicotinamide assesseed as cytosolic carbonyl reductase-mediated compound formation; assay type: ADME, Macaca mulatta; conditions: rhesus monkey, cytosol
# [3] = target: T1, Carbonyl reductase [NADPH] 1; assay: Drug level in human blood treated with [3H]-labeled N-(4-Amino-3,4-dioxo-1-phenylbutan-2-yl)-2-(3-(4-fluorophenyl)-1H-pyrazol-1-yl)nicotinamide assesseed as cytosolic carbonyl reductase-mediated compound formation; assay type: ADME; conditions: cytosol
# [4] = Drug level in monkey hepatocytes treated with [3H]-labeled N-(4-Amino-3,4-dioxo-1-phenylbutan-2-yl)-2-(3-(4-fluorophenyl)-1H-pyrazol-1-yl)nicotinamide assesseed as cytosolic carbonyl reductase-mediated compound formation; assay type: ADME, cell-based, Macaca mulatta; conditions: rhesus monkey
# Cathepsin S = Cathepsin S (Homo sapiens, UniProt P25774); assay: Inhibition of human cathepsin S expressed in Escherichia coli using Z-Val-Val-Arg-AMC as substrate by kinetic fluorescence assay
# [5] = target: T2, Calpain-1 catalytic subunit (Homo sapiens, UniProt P07384); assay: Inhibition of human erythrocytes calpain-1 using Suc-Leu-Tyr-AMC as substrate by kinetic fluorescence assay; conditions: read-out: Ki
# T2 sequence (P07384 whole entry): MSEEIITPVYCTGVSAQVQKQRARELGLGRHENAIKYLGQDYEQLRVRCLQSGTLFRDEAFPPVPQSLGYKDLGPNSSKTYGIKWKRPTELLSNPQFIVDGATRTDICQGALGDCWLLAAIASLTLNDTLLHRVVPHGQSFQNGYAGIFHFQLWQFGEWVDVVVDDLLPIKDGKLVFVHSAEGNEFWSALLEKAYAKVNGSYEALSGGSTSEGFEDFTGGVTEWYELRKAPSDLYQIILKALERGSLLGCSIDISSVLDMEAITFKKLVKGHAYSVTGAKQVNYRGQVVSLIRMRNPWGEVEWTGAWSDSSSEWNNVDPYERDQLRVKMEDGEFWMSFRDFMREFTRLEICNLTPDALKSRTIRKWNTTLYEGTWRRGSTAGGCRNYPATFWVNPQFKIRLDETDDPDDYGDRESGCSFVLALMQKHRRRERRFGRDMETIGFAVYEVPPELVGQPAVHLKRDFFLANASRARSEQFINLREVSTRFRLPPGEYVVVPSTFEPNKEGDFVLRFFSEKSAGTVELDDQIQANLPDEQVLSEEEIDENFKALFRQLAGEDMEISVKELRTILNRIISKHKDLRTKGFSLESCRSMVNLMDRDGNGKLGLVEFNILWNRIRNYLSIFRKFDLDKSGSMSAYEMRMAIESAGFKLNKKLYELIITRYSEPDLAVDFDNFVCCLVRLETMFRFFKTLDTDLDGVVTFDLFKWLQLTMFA
# [6] = Inhibition of human liver cathepsin L using Z-Phe-Arg-AMC as substrate by kinetic fluorescence assay
# [7] = target: T3, Calpain-1 catalytic subunit (Rattus norvegicus, UniProt P97571); assay: (§1) Inhibition of calpain-1 in rat hippocampal slices assessed as prevention of NMDA-induced spectrin cleavage preincubated for 30 mins followed by NMDA addition measured after 5 hrs by Western blot analysis
# T3 sequence (P97571 whole entry): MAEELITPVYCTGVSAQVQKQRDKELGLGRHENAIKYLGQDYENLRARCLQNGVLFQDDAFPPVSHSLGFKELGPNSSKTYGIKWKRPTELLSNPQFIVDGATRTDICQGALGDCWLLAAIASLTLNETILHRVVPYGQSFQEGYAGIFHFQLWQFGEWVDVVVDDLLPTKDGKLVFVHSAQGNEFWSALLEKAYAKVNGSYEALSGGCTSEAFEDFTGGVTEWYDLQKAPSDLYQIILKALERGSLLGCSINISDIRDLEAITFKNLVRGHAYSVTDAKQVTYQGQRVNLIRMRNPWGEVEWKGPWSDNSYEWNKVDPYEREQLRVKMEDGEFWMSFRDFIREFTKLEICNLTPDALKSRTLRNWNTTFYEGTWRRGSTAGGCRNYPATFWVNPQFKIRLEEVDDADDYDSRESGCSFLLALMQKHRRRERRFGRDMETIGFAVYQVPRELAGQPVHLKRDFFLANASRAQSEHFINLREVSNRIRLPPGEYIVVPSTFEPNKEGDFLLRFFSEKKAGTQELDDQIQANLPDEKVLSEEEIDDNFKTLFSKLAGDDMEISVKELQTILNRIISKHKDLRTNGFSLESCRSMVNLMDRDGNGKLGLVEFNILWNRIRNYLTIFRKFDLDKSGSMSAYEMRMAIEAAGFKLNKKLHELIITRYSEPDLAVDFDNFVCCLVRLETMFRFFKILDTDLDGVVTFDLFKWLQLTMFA
# Summary of the method: (§2)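 Organotypic rat hippocampal slice cultures kept 6–8 days in 2% serum medium; 30 min inhibitor pre-incubation, then 10 µM NMDA for 5 h at 34°C, 5% CO2. Slices lysed; 150/145 kDa spectrin breakdown products quantified by densitometric Western blot with anti-spectrin alpha chain antibody.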
# [8] = target: T4, Calpain-1 catalytic subunit (Rattus norvegicus) (UniProt P97571); assay: as §1; summary of the method: as §2
# T4 sequence (whole entry): T3 sequence (P97571 whole entry)
# [9] = target: T5, Calpain-1 catalytic subunit (Homo sapiens) (UniProt P07384); assay: Inhibition of human erythrocytes calpain-1 using Suc-Leu-Tyr-AMC as substrate in presence of up to 10 mM glutathione by kinetic fluorescence assay
# T5 sequence (whole entry): T2 sequence (P07384 whole entry)
# Homo sapiens [10] = species: Homo sapiens; assay: Selectivity ratio of Ki for recombinant human cathepsin S expressed in Escherichia coli to Ki for human erythrocytes calpain-1
# Summary of the method: (§3)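 Ki ratios from kinetic fluorescence assays. Cathepsins B (0.25 nM), L (1 nM), K (3 nM) and S (0.5 nM) in MES buffer at pH 6.0. All at room temperature; Ki by Cheng-Prusoff.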
# Homo sapiens [11] = species: Homo sapiens; assay: Selectivity ratio of Ki for recombinant human procathepsin K expressed in Escherichia coli to Ki for human erythrocytes calpain-1; summary of the method: as §3
# [12] = Thiol reactivity using recombinant human full length 13C-labeled La antigen (100 to 324 residues) expressed in Escherichia coli BL21(DE3) by ALARM NMR
# [13] = Selectivity ratio of Ki for human liver cathepsin B to Ki for human erythrocytes calpain-1
# [14] = Selectivity ratio of Ki for human liver cathepsin L to Ki for human erythrocytes calpain-1
# Cathepsin S, sequence (P25774 whole entry): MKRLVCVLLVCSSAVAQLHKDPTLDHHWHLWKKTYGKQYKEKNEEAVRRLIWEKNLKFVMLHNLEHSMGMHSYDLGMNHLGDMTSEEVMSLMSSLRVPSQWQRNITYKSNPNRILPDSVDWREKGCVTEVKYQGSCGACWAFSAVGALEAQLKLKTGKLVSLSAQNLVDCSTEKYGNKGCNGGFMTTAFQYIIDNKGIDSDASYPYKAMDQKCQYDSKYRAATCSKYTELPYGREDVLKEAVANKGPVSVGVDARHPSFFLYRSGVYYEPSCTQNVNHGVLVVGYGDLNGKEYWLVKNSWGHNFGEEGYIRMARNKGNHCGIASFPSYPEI
Structure (SMILES),Ki (Cathepsin S) [nM],Ki [5] [nM],Ki [6] [nM],IC50 [7] [nM],inhibition [9],further results
NC(=O)C(O)C(Cc1ccccc1)NC(=O)c1cccnc1-n1ccc(-c2ccc(F)cc2)n1 (configuration not stated),–,–,–,–,–,Drug metabolism [1]: Metabolite_Detected; Drug metabolism [2]: Metabolite_Detected; Drug metabolism [3]: Metabolite_Detected; Drug metabolism [4]: Metabolite_Detected
CCN(CC)Cc1ccc(/C=C/c2ncccc2C(=O)NC(Cc2ccccc2)C(=O)C(N)=O)cc1 (configuration not stated),> 10000,109,204,–,–,–
NC(=O)C(=O)C(Cc1ccccc1)NC(=O)c1cccnc1N1CCN(c2ccccc2)CC1 (configuration not stated),7260,250,491,–,–,–

# Further lines, with some results ahead:
Ki (Cathepsin S) [nM],Ki [5] [nM],Ki [6] [nM],IC50 [7] [nM],inhibition [9],Structure (SMILES),further results
–,18,–,971,Active,NC(=O)C(=O)C(Cc1ccccc1)NC(=O)c1cccnc1-n1ccc(-c2ccccc2)n1 (configuration not stated),fIC50 [8]: 39 nM
–,100,–,> 10000,Active,CCN(CC)Cc1ccc(-c2ccn(-c3ncccc3C(=O)NC(Cc3ccccc3)C(=O)C(N)=O)n2)cc1 (configuration not stated),Ratio Ki (Homo sapiens [10]): 69; Ratio Ki (Homo sapiens [11]): < 1; Thiol reactivity [12]: Metabolite not detected; Ratio Ki [13]: <1; Ratio Ki [14]: 3
